Reference: ChEMBL document CHEMBL4513216, “Probing the Open Global Health Chemical Diversity Library for Multistage-Active Starting Points for Next-Generation Antimalarials” (ACS Infect Dis, 2020)

Assay: Toxicity liver stage against HepG2, at 10uM
Assay type: cell-based
Set-up: test concentration 10 uM, cell line HepG2-A16-CD81EGFP
Settings: human, HepG2-A16-CD81EGFP cells; read-out: INHIBITION
Procedure, shortened: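 Uninfected HepG2-A16-CD81EGFP cells, 3 × 10^3 per well, 1536-well, plated on prespotted compound at 10 μM final, parasite-free screening media added to match infected plates; puromycin 10 μM positive, DMSO 0.5% negative; run in parallel with 48 h PbLuc assay at 37 °C, 5% CO2; viability by CellTiter-Glo luminescence, normalized to controls.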

SMILES: COc1ccc(C[C@H]2CN(c3nnc(C)s3)CC[C@H]2OC)cc1
- cytotoxicity at 10 µM: 8.04%

SMILES: N#Cc1cccc(OC2CCN(C(=O)c3cncc(O)c3)CC2)c1
- cytotoxicity at 10 µM: 7.28%

SMILES: CCN(CCN1CCOCC1)C(=O)c1cccnc1
- cytotoxicity at 10 µM: 7.42%

SMILES: Cc1nc(N)sc1C(=O)N[C@H]1CN(CCO)C[C@@H]1C1CC1
- cytotoxicity at 10 µM: 1.81%

SMILES: CCOc1cc(C(=O)N2CCCC2)cc2occc12
- cytotoxicity at 10 µM: 8.52%

SMILES: Cc1cc(-c2cnc(NCc3ccc4c(c3)OCO4)nc2C(C)C)on1
- cytotoxicity at 10 µM: -1.23%

SMILES: CC(C)CC(C)NCc1cccnc1N1CCN(c2ccccn2)CC1 (stereo unspecified)
- cytotoxicity at 10 µM: 0.997%

SMILES: O=C(NCc1ccc2c(c1)OCO2)[C@H]1C=CCN1c1ncccn1
- cytotoxicity at 10 µM: -4.52%

SMILES: O=C(C1CC(F)(F)C1)N1CC[C@H]2OCC[C@@]2(COCC2CC2)C1
- cytotoxicity at 10 µM: -3.09%

SMILES: O=C(Nc1cccnc1)C1CCCN(c2cc(-n3cccn3)ncn2)C1 (stereo unspecified)
- cytotoxicity at 10 µM: -5.36%

SMILES: O=C(C1CCCC1)N1C[C@@H](c2ccsc2)[C@@H]2CN(C3CCCC3)CC[C@@H]21
- cytotoxicity at 10 µM: 4.79%

SMILES: CC(NC(=O)CN1CCN(Cc2ccc(Br)s2)CC1)c1ccccc1 (stereo unspecified)
- cytotoxicity at 10 µM: 8.44%

SMILES: Cc1cnn(CC2CCCCN2C(=O)Cc2ccc(C#N)cc2)c1 (stereo unspecified)
- cytotoxicity at 10 µM: -7.09%

SMILES: Cc1ccc2c(n1)N(CCN(C)C)CCN(Cc1c(C)noc1C)C2
- cytotoxicity at 10 µM: 5.74%

SMILES: Cc1cc(C)c2nc(CN3CCOC(CCO)C3)cc(O)c2c1 (stereo unspecified)
- cytotoxicity at 10 µM: -9.26%

SMILES: Fc1ccccc1-c1nnn(CCCc2nn[nH]n2)n1
- cytotoxicity at 10 µM: -4.3%

SMILES: CCCS(=O)(=O)N1CCOC2(COCCN(C(C)=O)C2)C1 (stereo unspecified)
- cytotoxicity at 10 µM: 19.9%

SMILES: CN1[C@H](Cn2cccn2)C[C@@H]2CN(Cc3cccs3)CC[C@@H]21
- cytotoxicity at 10 µM: 11.9%

SMILES: CC[C@@H](CO)NC(=O)c1cccc(CCC(C)(C)O)c1
- cytotoxicity at 10 µM: -3.33%

SMILES: CN(C)CC1CN(Cc2ccc(-n3cccn3)cc2)CCO1 (stereo unspecified)
- cytotoxicity at 10 µM: 4.09%

SMILES: Cc1ccc(F)c(NS(=O)(=O)c2cc(C(=O)O)oc2C)c1
- cytotoxicity at 10 µM: -3.52%

SMILES: COc1ncnc(N)c1CNCCc1ccc(-n2cccn2)cc1
- cytotoxicity at 10 µM: -13.3%

SMILES: COCCSc1ccc(C(C)NC(=O)Nc2cn[nH]c2)cc1 (stereo unspecified)
- cytotoxicity at 10 µM: 8.88%

SMILES: CN1CCC2(Cc3ccccc3NC2=O)C1 (stereo unspecified)
- cytotoxicity at 10 µM: 9.82%

SMILES: O=C(NCc1ccnc(-n2cccn2)c1)C1CC(=O)N(CC2CC2)C1 (stereo unspecified)
- cytotoxicity at 10 µM: 5.48%

SMILES: CN(C)c1ccc(-c2nnc([C@H]3CCN(C4CCCCC4)C3)o2)cc1
- cytotoxicity at 10 µM: 0.174%

SMILES: COC(=O)CCCNC(=O)Nc1ccccc1OC
- cytotoxicity at 10 µM: 6.45%

SMILES: N#Cc1ccc(CN2CCCC2Cn2cccn2)c(F)c1 (stereo unspecified)
- cytotoxicity at 10 µM: -9.2%

SMILES: O=C(CCOc1ccccc1F)N1CCC(O)CC1
- cytotoxicity at 10 µM: -14%

SMILES: Cc1nn(C)cc1C1CC(=O)Nc2c1cnn2C(C)C (stereo unspecified)
- cytotoxicity at 10 µM: -4.31%

SMILES: Cc1nccnc1N1CC[C@@H](NC(=O)c2cnccn2)[C@H](O)C1
- cytotoxicity at 10 µM: -11.3%

SMILES: NC(=O)CCN(C(=O)c1cccc2c1OCO2)c1ccccc1
- cytotoxicity at 10 µM: -16.5%

SMILES: Cn1ncc2c(N3CCCN(C(=O)c4ccsc4)CC3)ncnc21
- cytotoxicity at 10 µM: -10.6%

SMILES: CC(C)Nc1cccc(CC2CCN(S(C)(=O)=O)CC2)n1
- cytotoxicity at 10 µM: -22.3%

SMILES: Cc1ccc(O)c(C(=O)N2CCOCC2c2c(C)nn(C)c2C)c1 (stereo unspecified)
- cytotoxicity at 10 µM: -8.53%

SMILES: CN(Cc1ccccc1Br)C(=O)Cn1nc(-c2ccc(F)cc2)oc1=O
- cytotoxicity at 10 µM: 9.46%

SMILES: CCc1c(C(=O)O)nnn1-c1cccc(C)c1C
- cytotoxicity at 10 µM: -16.1%

SMILES: CCC1=N[C@@]2(CC[C@@H]3CN(C(=O)Nc4ccccc4)C[C@@H]32)C(=O)N1C
- cytotoxicity at 10 µM: 16.8%

SMILES: COc1ccc(CCn2cnc(C#N)n2)cc1
- cytotoxicity at 10 µM: 0.866%

SMILES: O=C(CN1CCOc2ccc(Cl)cc21)NCCCn1cccn1
- cytotoxicity at 10 µM: -0.174%

SMILES: Cc1ccccc1CCNC(=O)CN1CCCC(Cn2cncn2)C1 (stereo unspecified)
- cytotoxicity at 10 µM: -5.04%

SMILES: Cc1nn(C)c(C)c1-c1cncc(C2CCN(S(C)(=O)=O)CC2)n1
- cytotoxicity at 10 µM: 8.88%

SMILES: CSCCC(NC(=O)c1ccc2ccccc2n1)C(=O)NC1CC1 (stereo unspecified)
- cytotoxicity at 10 µM: -7.03%

SMILES: Cc1cc(C(=O)NC2CC(=O)N(C(C)C)C2=O)c(C)n1C(C)C (stereo unspecified)
- cytotoxicity at 10 µM: -9.13%

SMILES: CCN(CC)c1ncnc2c1CCN(C(=O)Cc1ccccn1)CC2
- cytotoxicity at 10 µM: 3.13%

SMILES: O=C1CCCN1CC1CN(C(=O)C2CCOCC2)Cc2nccn2C1 (stereo unspecified)
- cytotoxicity at 10 µM: 3.33%

SMILES: COc1ccccc1CNC(=O)CS(=O)(=O)Cc1ccccc1
- cytotoxicity at 10 µM: 3.26%

SMILES: CC(=O)NCc1ccc(-c2ccccc2C(=O)O)cn1
- cytotoxicity at 10 µM: 1%

SMILES: CC(C)C[C@H](Nc1nc(C2CCCC2)nc2c1cnn2C)C(N)=O
- cytotoxicity at 10 µM: -42.3%

SMILES: Cn1cc(-n2cc3nc(N4CCOCC4)[nH]cc-3c2=O)cn1
- cytotoxicity at 10 µM: 7.36%

SMILES: Cc1nc(Cn2cncc(Br)c2=O)no1
- cytotoxicity at 10 µM: -12.2%

SMILES: O=C(CCc1cc2n(n1)CCCN(C(=O)c1cccnc1)C2)NC1CC1
- cytotoxicity at 10 µM: -7.38%

SMILES: O=C1CNCC(C(=O)N2CC(Oc3ccccc3Cl)C2)N1 (stereo unspecified)
- cytotoxicity at 10 µM: 10.9%

SMILES: CC(NCc1ccsc1)c1ccc2c(c1)NC(=O)CO2 (stereo unspecified)
- cytotoxicity at 10 µM: -7.6%

SMILES: Cc1noc(C)c1CNCC1Cn2nncc2CO1 (stereo unspecified)
- cytotoxicity at 10 µM: -101%

SMILES: Cn1ccnc1CNCCNc1ncc(Cl)cc1Cl
- cytotoxicity at 10 µM: 0.321%
